ChEMBL document CHEMBL1139875, “Discovery of 4-aminobutyric acid derivatives possessing anticonvulsant and antinociceptive activities: a hybrid pharmacophore approach” (2007)
Activity calls are given as the source filed them. The rule behind the calls is not given here.

Tests used:
Rattus norvegicus [1] = experiment: Antihyperalgesic effects in Sprague-Dawley rat SNL model assessed as duration of paw withdrawal at 100 mg/kg, ip after 2 hrs, ip; format: functional; conditions: route intraperitoneal
In short: (§1)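 L5 SNL rats (n = 4), dosed 100 mg/kg i.p. (vehicle 30% v/v PEG 400 in water). Pin-prick to midplantar ipsilateral left hindpaw; withdrawal duration, mean of three responses; ≥2 s defined abnormal. Mean ± SEM; one-way ANOVA with Bonferroni versus predrug.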

Rattus norvegicus [2] = experiment: Antihyperalgesic effects in Sprague-Dawley rat CCI model assessed as duration of paw withdrawal at 100 mg/kg, ip after 1 hr; format: functional; conditions: route intraperitoneal
Rattus norvegicus [3] = experiment: Antihyperalgesic effects in Sprague-Dawley rat SNL model assessed as duration of paw withdrawal at 100 mg/kg, ip after 0.5 hr, ip; format: functional; conditions: route intraperitoneal; in short: as §1
Rattus norvegicus [4] = experiment: Antihyperalgesic effects in Sprague-Dawley rat SNL model assessed as duration of paw withdrawal at 100 mg/kg, ip after 1.5 hrs, ip; format: functional; conditions: route intraperitoneal; in short: as §1
Rattus norvegicus [5] = experiment: Effect on spontaneous pain in Sprague-Dawley rat CCI model assessed as duration of paw withdrawal at 100 mg/kg, ip after 2 hrs; format: functional; conditions: route intraperitoneal
In short: (§2)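 Unilateral CCI of sciatic nerve (Bennett and Xie) in Sprague-Dawley rats under i.p. pentobarbital sodium (65 mg/kg). Spontaneous pain is scored over 5 min after 10 min acclimatization, as cumulative time the ipsilateral paw is held off the floor. Paw lifts from locomotion or repositioning are excluded. Drug is given at 100 mg/kg i.p. with 30% v/v PEG 400 vehicle. Mean ± SEM, n = 4, compared with predrug by ANOVA/Bonferroni.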

Rattus norvegicus [6] = experiment: Anti-cold allodynia effect in Sprague-Dawley rat SNL model assessed as duration of paw withdrawal 100 mg/kg, ip after 2 hrs; format: functional; conditions: route intraperitoneal
In short: (§3)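 Left L5 spinal nerve ligation under pentobarbital (65 mg/kg i.p.). Allodynic rats dosed i.p. 100 mg/kg, vehicle 30% v/v PEG 400 in water. Acetone (100-200 µL) misted onto midplantar affected paw after 10 min acclimatization; paw withdrawal duration, mean of three samples at least 3 min apart; n = 4 rats.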

Rattus norvegicus [7] = experiment: Effect on spontaneous pain in Sprague-Dawley rat CCI model assessed as duration of paw withdrawal at 100 mg/kg, ip after 1 hr; format: functional; conditions: route intraperitoneal
In short: (§4)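 CCI rats (n = 4) dosed 100 mg/kg i.p. (vehicle 30% v/v PEG 400 in water). After 10 min acclimatization in a cage 5 cm above ground, cumulative time the ipsilateral paw was held off the floor over 5 min recorded, excluding locomotion lifts. Mean ± SEM; ANOVA/Bonferroni versus predrug.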

Rattus norvegicus [8] = experiment: Antihyperalgesic effects in Sprague-Dawley rat CCI model assessed as duration of paw withdrawal at 100 mg/kg, ip after 2.5 hrs; format: functional; conditions: route intraperitoneal
Rattus norvegicus [9] = experiment: Effect on spontaneous pain in Sprague-Dawley rat CCI model assessed as duration of paw withdrawal at 100 mg/kg, ip after 0.5 hr; format: functional; conditions: route intraperitoneal; in short: as §4
Mus musculus [10] = experiment: Anticonvulsant activity in Swiss Albino mouse at 300 mg/kg, ip after 0.5 hr by scPIC test; format: functional, organism-based; design: dose 300 mg/kg
In short: (§5)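 Mice (Swiss, 20-25 g) given i.p. doses of 30, 100 and 300 mg/kg under ADD program protocols, three per group, examined at 0.5 and 4 h in MES, scPTZ, scSTY or scPIC seizure tests. Value is the minimum dose protecting half or more of the mice.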

Mus musculus [11] = experiment: Analgesic activity in Swiss Albino mouse assessed as number of acetic acid-induced writhing per 30 min after 100 mg/kg, ip; format: functional; conditions: route intraperitoneal
In short: (§6)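 Mice in groups of six dosed i.p. at 100 mg/kg, controls receiving 30% v/v PEG 400 in water. Writhing induced by i.p. 0.1 mL of 3% v/v acetic acid 1 h after drug. Writhes (abdominal stretch with at least one hind limb extended) counted over 30 min; % inhibition calculated. Mean ± SEM, Student's t test.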

Mus musculus [12] = experiment: Anticonvulsant activity in Swiss Albino mouse at 300 mg/kg, ip after 4 hrs by MES test; format: functional, organism-based; design: dose 300 mg/kg; in short: as §5
Rattus norvegicus [13] = experiment: Anti-cold allodynia effect in Sprague-Dawley rat SNL model assessed as duration of paw withdrawal 100 mg/kg, ip after 0.5 hr; format: functional; conditions: route intraperitoneal; in short: as §3
Rattus norvegicus [14] = experiment: Antihyperalgesic effects in Sprague-Dawley rat SNL model assessed as duration of paw withdrawal at 100 mg/kg, ip after 2.5 hrs, ip; format: functional; conditions: route intraperitoneal; in short: as §1
Rattus norvegicus [15] = experiment: Anti-cold allodynia effect in Sprague-Dawley rat SNL model assessed as duration of paw withdrawal 100 mg/kg, ip after 1.5 hrs; format: functional; conditions: route intraperitoneal; in short: as §3
Mus musculus [16] = experiment: Analgesic activity in Swiss Albino mouse assessed as inhibition of acetic acid-induced writhing responses at 100 mg/kg, ip; format: functional; conditions: route intraperitoneal; in short: as §6
Mus musculus [17] = experiment: Anticonvulsant activity in Swiss Albino mouse at 300 mg/kg, ip after 0.5 hr by scSTY test; format: functional, organism-based; design: dose 300 mg/kg; in short: as §5
Rattus norvegicus [18] = experiment: Anti-cold allodynia effect in Sprague-Dawley rat SNL model assessed as duration of paw withdrawal 100 mg/kg, ip after 1 hrs; format: functional; conditions: route intraperitoneal; in short: as §3
Mus musculus [19] = experiment: Anticonvulsant activity in Swiss Albino mouse at 300 mg/kg, ip after 0.5 hr by MES test; format: functional, organism-based; design: dose 300 mg/kg; in short: as §5
Mus musculus [20] = experiment: Neurotoxicity in Swiss Albino mouse at 300 mg/kg, ip after 4 hrs by rotarod test; format: functional, organism-based; design: dose 300 mg/kg
In short: (§7)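 Swiss mice (20-25 g) are trained on an accelerating rotorod (10 rpm, 3.2 cm rod), then injected i.p. at 30, 100 or 300 mg/kg, with three per group. Neurotoxicity means failure to keep equilibrium for at least 1 min in each of three trials, checked at 0.5 and 4 h. The value reported is the minimum dose affecting half or more of the mice.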

Rattus norvegicus [21] = experiment: Anti-cold allodynia effect in Sprague-Dawley rat SNL model assessed as duration of paw withdrawal 100 mg/kg, ip after 2.5 hrs; format: functional; conditions: route intraperitoneal; in short: as §3
Rattus norvegicus [22] = experiment: Antihyperalgesic effects in Sprague-Dawley rat SNL model assessed as duration of paw withdrawal at 100 mg/kg, ip after 1 hr, ip; format: functional; conditions: route intraperitoneal; in short: as §1
Mus musculus [23] = experiment: Anticonvulsant activity in Swiss Albino mouse at 300 mg/kg, ip after 4 hrs by scSTY test; format: functional, organism-based; design: dose 300 mg/kg; in short: as §5
Rattus norvegicus [24] = experiment: Effect on spontaneous pain in Sprague-Dawley rat CCI model assessed as duration of paw withdrawal at 100 mg/kg, ip after 2.5 hrs; format: functional; conditions: route intraperitoneal; in short: as §2
Mus musculus [25] = experiment: Neurotoxicity in Swiss Albino mouse at 300 mg/kg, ip after 0.5 hr by rotarod test; format: functional, organism-based; design: dose 300 mg/kg; in short: as §7
Rattus norvegicus [26] = experiment: Antihyperalgesic effects in Sprague-Dawley rat CCI model assessed as duration of paw withdrawal at 100 mg/kg, ip after 1.5 hrs; format: functional; conditions: route intraperitoneal
Mus musculus [27] = experiment: Anticonvulsant activity in Swiss Albino mouse at 300 mg/kg, ip after 4 hrs by scPIC test; format: functional, organism-based; design: dose 300 mg/kg; in short: as §5
Mus musculus [28] = experiment: Anticonvulsant activity in Swiss Albino mouse at 300 mg/kg, ip after 0.5 hr by scPTZ test; format: functional, organism-based; design: dose 300 mg/kg; in short: as §5
Rattus norvegicus [29] = experiment: Effect on spontaneous pain in Sprague-Dawley rat CCI model assessed as duration of paw withdrawal at 100 mg/kg, ip after 1.5 hrs; format: functional; conditions: route intraperitoneal; in short: as §2
Rattus norvegicus [30] = experiment: Antihyperalgesic effects in Sprague-Dawley rat CCI model assessed as duration of paw withdrawal at 100 mg/kg, ip after 0.5 hr; format: functional; conditions: route intraperitoneal
Rattus norvegicus [31] = experiment: Antihyperalgesic effects in Sprague-Dawley rat CCI model assessed as duration of paw withdrawal at 100 mg/kg, ip after 2 hrs; format: functional; conditions: route intraperitoneal

C/C(=N\NC(=O)NCCCC(=O)O)c1cccc(N)c1
Activity (Rattus norvegicus [1]): 19.5 s | Activity (Rattus norvegicus [2]): 9.6 s | Activity (Rattus norvegicus [3]): 2.4 s | Activity (Rattus norvegicus [4]): 7.3 s | Activity (Rattus norvegicus [5]): 1.4 s | Activity (Rattus norvegicus [6]): 13.5 s | Activity (Rattus norvegicus [7]): 1.2 s | Activity (Rattus norvegicus [8]): 4.8 s | Activity (Rattus norvegicus [9]): 1.7 s | Activity (Mus musculus [10]): inactive | Activity (Mus musculus [11]): 19.7 | Activity (Mus musculus [12]): Active | Activity (Rattus norvegicus [13]): 4.8 s | Activity (Rattus norvegicus [14]): 17.3 s | Activity (Rattus norvegicus [15]): 17.5 s | inhibition in vivo at 100 mg/kg (Mus musculus [16]): 89% | Activity (Mus musculus [17]): inactive | Activity (Rattus norvegicus [18]): 11.2 s | Activity (Mus musculus [19]): Active | Activity (Mus musculus [20]): Active | Activity (Rattus norvegicus [21]): 15.2 s | Activity (Rattus norvegicus [22]): 6.5 s | Activity (Mus musculus [23]): inactive | Activity (Rattus norvegicus [24]): 2.8 s | Activity (Mus musculus [25]): Active | Activity (Rattus norvegicus [26]): 9.9 s | Activity (Mus musculus [27]): inactive | Activity (Mus musculus [28]): inactive | Activity (Rattus norvegicus [29]): 0.9 s | Activity (Rattus norvegicus [30]): 9.3 s | Activity (Rattus norvegicus [31]): 6.6 s
